In assay [1] the target is T1, Ectonucleotide pyrophosphatase/phosphodiesterase family member 1 (Homo sapiens) (UniProt P22413).
T1 sequence (whole entry): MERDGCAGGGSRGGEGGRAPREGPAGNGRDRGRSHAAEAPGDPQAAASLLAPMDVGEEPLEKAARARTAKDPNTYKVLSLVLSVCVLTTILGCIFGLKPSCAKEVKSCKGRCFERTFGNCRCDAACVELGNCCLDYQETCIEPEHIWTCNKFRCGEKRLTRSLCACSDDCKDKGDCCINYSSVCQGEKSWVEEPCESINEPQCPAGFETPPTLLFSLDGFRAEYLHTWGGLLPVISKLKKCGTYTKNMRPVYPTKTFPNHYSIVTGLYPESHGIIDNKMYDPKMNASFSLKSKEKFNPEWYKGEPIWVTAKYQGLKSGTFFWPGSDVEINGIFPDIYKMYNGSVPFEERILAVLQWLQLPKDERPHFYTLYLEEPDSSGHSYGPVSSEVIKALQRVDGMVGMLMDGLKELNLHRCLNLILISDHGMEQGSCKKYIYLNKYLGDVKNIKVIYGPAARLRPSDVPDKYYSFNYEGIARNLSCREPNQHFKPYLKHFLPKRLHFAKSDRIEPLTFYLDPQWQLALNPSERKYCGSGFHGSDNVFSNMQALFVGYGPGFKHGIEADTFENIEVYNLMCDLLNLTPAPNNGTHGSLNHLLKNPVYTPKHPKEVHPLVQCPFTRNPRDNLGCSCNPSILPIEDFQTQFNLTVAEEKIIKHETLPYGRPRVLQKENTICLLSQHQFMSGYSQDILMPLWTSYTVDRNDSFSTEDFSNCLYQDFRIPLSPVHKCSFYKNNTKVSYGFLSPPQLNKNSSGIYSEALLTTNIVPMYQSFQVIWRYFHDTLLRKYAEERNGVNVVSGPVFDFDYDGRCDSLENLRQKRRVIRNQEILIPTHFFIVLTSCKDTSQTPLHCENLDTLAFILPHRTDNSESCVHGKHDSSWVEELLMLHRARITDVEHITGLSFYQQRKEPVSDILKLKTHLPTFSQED
Briefly: Inhibition of NPP1 in human HTB-85 cells assessed as production of p-nitrophenol using pnp-TMP at 100 uM measured after 20 mins by spectrophotometry. The class given is cell-based. In outline: (§1)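 Intact osteocarcinoma HTB85 (SaOS-2) cells in 24-well plates, 0.5 mL incubation mixture, analogue and pnp-TMP each at 100 μM. After 20 min an aliquot was read for p-nitrophenol at 410 nm. Substrate alone set as 100%. Mean ± SD of three experiments in triplicate.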

Assay [2] addresses T1, Ectonucleotide pyrophosphatase/phosphodiesterase family member 1 (Homo sapiens). Put plainly: Inhibition of human NPP1 expressed in COS7 cells assessed as production of p-nitrophenol using pnp-TMP as the substrate preincubated at 100 uM for 3 mins before substrate addition measured after 15 mins […]. The class given is cell-based. The following applies: COS-7. The procedure, abridged: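 Crude extracts of COS-7 cells transiently transfected with human NPP1 or NPP3, preincubated 3 min at 37 °C in 1 mM CaCl2, 140 mM NaCl, 5 mM KCl, 50 mM Tris pH 8.5 with analogue at 100 μM. Reaction started with 100 μM pnp-TMP; p-nitrophenol at 410 nm after 15 min. Activity without analogue set as 100%. Mean ± SD of 3−6 experiments in triplicate.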

Assay [3] has as its target T2, Ectonucleotide pyrophosphatase/phosphodiesterase family member 3 (Homo sapiens) (UniProt O14638).
T2 sequence (whole entry): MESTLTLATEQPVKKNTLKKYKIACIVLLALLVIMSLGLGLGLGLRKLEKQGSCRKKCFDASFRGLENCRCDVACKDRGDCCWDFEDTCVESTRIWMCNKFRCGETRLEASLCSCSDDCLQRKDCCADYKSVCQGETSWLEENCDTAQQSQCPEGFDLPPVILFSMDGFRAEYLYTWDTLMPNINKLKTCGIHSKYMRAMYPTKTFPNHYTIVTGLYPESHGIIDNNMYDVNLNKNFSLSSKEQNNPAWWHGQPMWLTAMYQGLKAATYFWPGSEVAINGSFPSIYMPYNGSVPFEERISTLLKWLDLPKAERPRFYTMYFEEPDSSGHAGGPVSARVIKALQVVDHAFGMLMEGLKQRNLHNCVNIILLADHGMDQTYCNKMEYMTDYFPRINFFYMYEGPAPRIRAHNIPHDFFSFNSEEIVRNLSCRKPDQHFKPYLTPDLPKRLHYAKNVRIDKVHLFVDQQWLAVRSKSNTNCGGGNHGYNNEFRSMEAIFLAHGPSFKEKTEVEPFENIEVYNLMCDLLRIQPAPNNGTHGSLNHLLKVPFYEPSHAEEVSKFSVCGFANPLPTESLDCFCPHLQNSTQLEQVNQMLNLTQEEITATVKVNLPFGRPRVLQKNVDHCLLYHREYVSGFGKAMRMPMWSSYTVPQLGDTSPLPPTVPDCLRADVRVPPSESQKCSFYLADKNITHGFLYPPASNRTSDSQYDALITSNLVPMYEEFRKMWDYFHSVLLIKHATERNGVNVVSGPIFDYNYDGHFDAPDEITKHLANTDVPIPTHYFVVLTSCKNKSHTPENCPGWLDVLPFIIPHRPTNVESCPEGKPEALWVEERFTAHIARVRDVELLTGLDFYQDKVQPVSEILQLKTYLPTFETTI
Briefly: Inhibition of NPP3 in human HTB-85 cells assessed as production of p-nitrophenol using pnp-TMP at 100 uM measured after 20 mins by spectrophotometry. In kind it is cell-based. In outline: as §1

The target in assay [4] is T1, Ectonucleotide pyrophosphatase/phosphodiesterase family member 1 (Homo sapiens). Put plainly: Competitive inhibition of human NPP1 expressed in COS7 cells assessed as production of p-nitrophenol using pnp-TMP as the substrate preincubated at 25 to 100 uM for 3 mins before substrate addition measured after 15 mins by Dixon/Cornish Bowden method. The class given is cell-based. Conditions: COS-7. The procedure, abridged: (§2)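 Crude protein extract from COS-7 cells transiently transfected with human NPP1 (sonicated, debris cleared at 300g), preincubated 3 min at 37 °C with inhibitor (0, 25, 50, 100 μM) in 1 mM CaCl2, 140 mM NaCl, 5 mM KCl, 50 mM Tris pH 8.5. pnp-TMP (25, 50, 100 μM) added; p-nitrophenol read at 410 nm after 15 min. Ki,app and inhibition type from Dixon and Cornish-Bowden plots, three independent experiments.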

Assay [5] concerns the target T3, Ectonucleotide pyrophosphatase/phosphodiesterase family member 1 (Homo sapiens, UniProt P22413).
T3 sequence (P22413 whole entry): T1 sequence (whole entry)
Put plainly: Mixed type inhibition of human NPP1 expressed in COS7 cells assessed as production of p-nitrophenol using pnp-TMP as the substrate preincubated for 3 mins before substrate addition measured after 15 mins by Dixon/Cornish Bowden method. Conditions: read-out: Ki(app). In kind it is cell-based, COS-7. The procedure, abridged:
as §2

Assay [6] has as its target T4, Ectonucleoside triphosphate diphosphohydrolase 8 (Homo sapiens) (UniProt Q5MY95).
T4 sequence (whole entry): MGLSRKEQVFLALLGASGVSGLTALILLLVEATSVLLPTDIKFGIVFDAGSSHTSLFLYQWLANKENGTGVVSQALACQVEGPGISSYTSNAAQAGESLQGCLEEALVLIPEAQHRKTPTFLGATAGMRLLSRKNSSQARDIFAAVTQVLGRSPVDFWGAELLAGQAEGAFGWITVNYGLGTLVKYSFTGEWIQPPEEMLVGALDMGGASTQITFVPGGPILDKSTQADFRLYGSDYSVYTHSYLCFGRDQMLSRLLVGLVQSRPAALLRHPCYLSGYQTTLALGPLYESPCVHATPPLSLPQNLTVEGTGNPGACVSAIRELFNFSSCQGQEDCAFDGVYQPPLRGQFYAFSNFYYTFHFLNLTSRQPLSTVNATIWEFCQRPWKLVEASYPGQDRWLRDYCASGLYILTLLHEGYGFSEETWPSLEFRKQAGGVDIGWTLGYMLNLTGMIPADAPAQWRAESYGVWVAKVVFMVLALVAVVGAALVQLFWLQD
Briefly: Inhibition of human NTPDase8 assessed as amount of inorganic phosphate released using ATP as the substrate preincubated at 100 uM for 3 mins before substrate addition after 15 mins by malachite green reagent method. In outline: (§3)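 Crude extracts of COS-7 cells transiently transfected with human NTPDase1, -2, -3 or -8, preincubated 3 min at 37 °C in Tris-Ringer medium pH 7.4 with analogue (final 100 μM). Started with 100 μM ATP, stopped after 15 min with malachite green; released Pi read at 630 nm. ATP alone set as 100%. Mean ± SD of 3−6 experiments in triplicate.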

Assay [7] has as its target T5, Ectonucleoside triphosphate diphosphohydrolase 1 (Homo sapiens) (UniProt P49961).
T5 sequence (whole entry): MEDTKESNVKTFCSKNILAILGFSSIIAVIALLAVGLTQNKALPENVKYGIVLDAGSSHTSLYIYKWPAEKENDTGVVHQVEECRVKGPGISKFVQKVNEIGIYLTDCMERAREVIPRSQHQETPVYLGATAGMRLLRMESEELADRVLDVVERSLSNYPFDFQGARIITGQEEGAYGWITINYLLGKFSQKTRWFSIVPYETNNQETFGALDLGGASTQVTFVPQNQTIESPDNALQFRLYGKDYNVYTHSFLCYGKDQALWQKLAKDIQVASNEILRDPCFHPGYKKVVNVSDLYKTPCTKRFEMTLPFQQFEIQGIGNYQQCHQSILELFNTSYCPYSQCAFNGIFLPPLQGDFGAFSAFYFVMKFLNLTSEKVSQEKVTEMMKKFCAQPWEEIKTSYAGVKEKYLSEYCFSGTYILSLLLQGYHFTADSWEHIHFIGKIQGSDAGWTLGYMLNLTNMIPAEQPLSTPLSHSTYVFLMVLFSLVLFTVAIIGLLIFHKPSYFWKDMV
Put plainly: Inhibition of human NTPDase1 assessed as amount of inorganic phosphate released using ATP as the substrate preincubated at 100 uM for 3 mins before substrate addition after 15 mins by malachite green reagent method. In outline: as §3

Assay [8] concerns the target T6, Ectonucleoside triphosphate diphosphohydrolase 3 (Homo sapiens) (UniProt O75355).
T6 sequence (whole entry): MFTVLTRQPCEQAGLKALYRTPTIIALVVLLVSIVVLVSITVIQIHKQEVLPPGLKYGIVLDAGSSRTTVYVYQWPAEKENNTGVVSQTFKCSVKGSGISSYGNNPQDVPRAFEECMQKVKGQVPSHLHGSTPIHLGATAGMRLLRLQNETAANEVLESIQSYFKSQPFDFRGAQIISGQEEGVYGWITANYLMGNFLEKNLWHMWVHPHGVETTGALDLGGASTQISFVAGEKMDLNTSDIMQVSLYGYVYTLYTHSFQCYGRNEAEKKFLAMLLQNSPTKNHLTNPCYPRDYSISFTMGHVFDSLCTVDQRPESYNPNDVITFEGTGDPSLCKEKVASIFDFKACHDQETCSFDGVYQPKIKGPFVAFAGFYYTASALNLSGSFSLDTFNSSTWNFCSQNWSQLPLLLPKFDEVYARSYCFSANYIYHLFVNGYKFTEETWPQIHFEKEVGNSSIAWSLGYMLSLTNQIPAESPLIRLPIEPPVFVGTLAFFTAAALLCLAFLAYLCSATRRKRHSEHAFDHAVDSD
Put plainly: Inhibition of human NTPDase3 assessed as amount of inorganic phosphate released using ATP as the substrate preincubated at 100 uM for 3 mins before substrate addition after 15 mins by malachite green reagent method. The procedure, abridged:
as §3

Calls of active or inactive are those of the source. The rule behind the calls is not given here.

By inhibition is commonly meant the relative decrease from the control value, in per cent.

Consider `B[P@](=O)(OC[C@H]1O[C@@H](n2cnc3c(N)ncnc32)[C@H](O)[C@@H]1O)OP(=O)(O)C(Cl)(Cl)P(=O)(O)O`, for which the inhibition in assay [1] was found to be 41%; in assay [2], 90%; in assay [3], 41%. Also, in assay [4], the inhibition entry is “Active”. The Ki in assay [5] was determined as 28 µM.
For the compound `B[P@@](=O)(OC[C@H]1O[C@@H](n2cnc3c(N)ncnc32)[C@H](O)[C@@H]1O)OP(=O)(O)C(Cl)(Cl)P(=O)(O)O`, the inhibition in assay [2] was found to be 90%; in assay [6], 30%; in assay [7], 50%; in assay [8], 50%. Further, the inhibition entry in assay [4] is “Active”. In addition, in assay [5], the Ki came out at 18 µM.

For the origin of these results see ChEMBL document CHEMBL3085721, “Nonhydrolyzable ATP analogues as selective inhibitors of human NPP1: a combined computational/experimental study” (J Med Chem, 2013).
